The term ILS denotes how much longer treated animals lived than controls. Read a high ILS as much gain in survival.

Assay [1] relates to L1210. In words: Compound is evaluated for increase in life span against L1210 leukemia in mice, at dose 80 mg/kg. In kind it is functional. The settings on record: Mus musculus. Summed up:
(§1)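 B6D2F1 mice were inoculated ip with 10⁵ L1210 cells on day 0. Drug was given ip on days 1, 4 and 7 (q3d) as a suspension in 10% Tween 80 or 1:1:8 emulphor–ethanol–water, or as the disodium salt in water. The read-out was median survival of treated versus control mice (T/C, days), expressed as % increase in life span.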

Assay [2] has as its system L1210. In words: Compound is evaluated for activity against L1210 leukemia in mice, at dose 160 mg/kg. Type of assay: functional, Mus musculus. Summed up: (§2)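 B6D2F1 mice were inoculated ip with 10^5 L1210 cells on day 0. Test agents were given ip on days 1, 4 and 7 in 10% Tween 80 or a 1:1:8 emulphor-ethanol-water suspension; MTX was given ip as the disodium salt in water. Groups were mostly five mice. Read-out was median survival of treated vs control mice (days) and % increase in life span.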

The target in assay [3] is Dihydrofolate reductase (Lactobacillus casei) (UniProt P00381). In words: Compound is evaluated for binding to Lactobacillus casei dihydrofolate reductase using kinetic assay. The settings on record: Lacticaseibacillus casei.
Assay [4] concerns the target T1, Dihydrofolate reductase (Mus musculus) (UniProt P00375).
T1 sequence (whole entry): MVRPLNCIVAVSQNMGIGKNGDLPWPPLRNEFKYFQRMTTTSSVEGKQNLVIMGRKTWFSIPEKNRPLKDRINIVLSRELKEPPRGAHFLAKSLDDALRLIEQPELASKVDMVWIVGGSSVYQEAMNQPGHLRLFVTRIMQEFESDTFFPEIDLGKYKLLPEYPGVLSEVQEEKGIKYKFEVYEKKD
In words: Compound is evaluated for binding to L1210 mouse leukemia cells dihydrofolate reductase using ligand-binding assay.

The subject of assay [5] is L1210. Kind of assay: Compound is evaluated for increase in life span against L1210 leukemia in mice, at dose 160 mg/kg. In kind it is functional. The settings on record: Mus musculus. Summed up: as §1
Assay [6] concerns Mus musculus. In words: Compound is evaluated for activity against L1210 leukemia in mice, at dose 160 mg/kg expressed as T/C=13/9. In kind it is functional. The gist of the method:
as §2

Assay [7] concerns Mus musculus. In words: Compound is evaluated for activity against L1210 leukemia in mice, at dose 80 mg/kg expressed as T/C=11/9. Type of assay: functional. The gist of the method: as §2
For the next assay, the system named is CCRF-CEM. Kind of assay: Compound is tested for the inhibition of growth of human lymphoblastic leukemia cells (CEM). Type of assay: functional. The settings on record: read-out: ID50 (the source's name). The gist of the method:
(§3)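 CEM human lymphoblastic and L1210 murine leukemia cells were grown in culture with drug for 48 h, at concentrations up to 10 μM. The read-out was growth inhibition, given as ID50 or, where ID50 was not reached, as percent inhibition at 10 μM. Values are averages of triplicate experiments.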

In assay [8] the test system is L1210. Kind of assay: Compound is evaluated for activity against L1210 leukemia in mice, at dose 80 mg/kg. Type of assay: functional, Mus musculus. The gist of the method:
as §2

Assay [9] deals with L1210. Kind of assay: Compound is tested for the inhibition of growth of murine leukemia cells (L1210). In kind it is functional. The settings on record: Mus musculus, read-out: ID50 (the source's name). The gist of the method:
as §3

Chain of Dihydrofolate reductase (Lactobacillus casei) (P00381 whole entry): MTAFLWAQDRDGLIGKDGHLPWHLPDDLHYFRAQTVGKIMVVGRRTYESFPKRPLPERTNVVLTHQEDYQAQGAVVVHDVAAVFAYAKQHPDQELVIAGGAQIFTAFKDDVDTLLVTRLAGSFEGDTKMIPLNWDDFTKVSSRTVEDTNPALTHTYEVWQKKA

In the assay with L1210 [1], `CN(Cc1cnc2nc(N)nc(N)c2n1)c1ccc(C(=O)NC(CCC(=O)NCc2ccc(Cl)cc2)C(=O)NCc2ccc(Cl)cc2)cc1` (stereo not given) showed an ILS at 80 mg/kg of 22%. The MTX equivalent in the assay on L1210 [2] is 130 mg/kg; in the assay on L1210 [8], 65 mg/kg. The ID50 was found to be 2.3 µM in assay [3] and 0.18 µM in assay [4]. The ILS at 160 mg/kg in the assay on L1210 [5] was determined as 44%. For the same compound, the “Median T/C” value in the assay on Mus musculus [6] came out at 13 days; with Mus musculus [7], 11 days. In addition, the results for the IC50 with CCRF-CEM and in the assay on L1210 [9] were greater than 10 µM and 6.6 µM, respectively.

Values taken from ChEMBL document CHEMBL1121831 (1981).
